According to ChEMBL document CHEMBL4406834, “Phenylthiazoles with nitrogenous side chain: An approach to overcome molecular obesity” (Eur J Med Chem, 2019):
≈ marks a conversion by molar mass, not a printed value.

Tests used:
Format in all cases: functional
[1] = tested on: Staphylococcus aureus; experiment: Antibacterial activity against methicillin-resistant Staphylococcus aureus NRS384 USA300 after 18 to 20 hrs by broth microdilution assay
How it was run: (§1)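 Broth microdilution per CLSI. Strains grown aerobically overnight on tryptone soy agar at 37 °C, adjusted to 0.5 McFarland, then diluted in cation-adjusted Mueller-Hinton broth to about 5 × 10^5 CFU/mL. Compounds (10 mg/mL DMSO stocks) serially diluted. Incubated aerobically at 37 °C for 18-20 h. MIC is the lowest concentration with no visible growth.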

[2] = tested on: Acinetobacter baumannii; experiment: Antibacterial activity against Acinetobacter baumannii ATCC 19606; details: ATCC 19606 = CIP 70.34 = JCM 6841
[3] = tested on: Escherichia coli; experiment: Antibacterial activity against Escherichia coli BW25113
[4] = tested on: Escherichia coli; experiment: Antibacterial activity against TolC-deficient Escherichia coli JW55031
[5] = tested on: Escherichia coli; experiment: Antibacterial activity against Escherichia coli ATCC 25922
[6] = tested on: Klebsiella pneumoniae; experiment: Antibacterial activity against Klebsiella pneumoniae BAA-1706
[7] = tested on: Pseudomonas aeruginosa; experiment: Antibacterial activity against Pseudomonas aeruginosa ATCC 27853
[8] = tested on: Pseudomonas aeruginosa; experiment: Antibacterial activity against Pseudomonas aeruginosa ATCC 15442
[9] = tested on: Acinetobacter baumannii; experiment: Bactericidal activity against Acinetobacter baumannii ATCC 19606; details: ATCC 19606 = CIP 70.34 = JCM 6841
[10] = tested on: Escherichia coli; experiment: Bactericidal activity against Escherichia coli BW25113
[11] = tested on: Escherichia coli; experiment: Bactericidal activity against TolC-deficient Escherichia coli JW55031
[12] = tested on: Escherichia coli; experiment: Bactericidal activity against Escherichia coli ATCC 25922
[13] = tested on: Klebsiella pneumoniae; experiment: Bactericidal activity against Klebsiella pneumoniae BAA-1706
[14] = tested on: Pseudomonas aeruginosa; experiment: Bactericidal activity against Pseudomonas aeruginosa ATCC 27853
[15] = tested on: Pseudomonas aeruginosa; experiment: Bactericidal activity against Pseudomonas aeruginosa ATCC 15442
[16] = tested on: Streptococcus pneumoniae; experiment: Bactericidal activity against methicillin-resistant Streptococcus pneumoniae ATCC 700677 incubated for 18 to 20 hrs followed by replating on tryptic soy agar plate and further incubated for 18 to 24 hrs by CLSI-based broth microdilution assay
How it was run: (§2)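 MBC: after the broth microdilution MIC (CAMHB, ~5 × 10^5 CFU/mL, 37 °C, 18-20 h), 4 µL from wells without growth plated onto tryptic soy agar. Plates incubated 37 °C for 18-20 h. MBC is the lowest concentration giving 99.9% reduction in growth.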

[17] = tested on: Streptococcus pneumoniae; experiment: Bactericidal activity against cephalosporin-resistant Streptococcus pneumoniae ATCC 51916 incubated for 18 to 20 hrs followed by replating on tryptic soy agar plate and further incubated for 18 to 24 hrs by CLSI-based broth microdilution assay; how it was run: as §2
[18] = tested on: Listeria monocytogenes; experiment: Bactericidal activity against Listeria monocytogenes ATCC 19111 incubated for 18 to 20 hrs followed by replating on tryptic soy agar plate and further incubated for 18 to 24 hrs by CLSI-based broth microdilution assay
[19] = tested on: Enterococcus faecium; experiment: Bactericidal activity against vancomycin-resistant Enterococcus faecium ATCC 700221 incubated for 18 to 20 hrs followed by replating on tryptic soy agar plate and further incubated for 18 to 24 hrs by CLSI-based broth microdilution assay; how it was run: as §2
[20] = tested on: Enterococcus faecalis; experiment: Bactericidal activity against vancomycin-resistant Enterococcus faecalis ATCC 51299 incubated for 18 to 20 hrs followed by replating on tryptic soy agar plate and further incubated for 18 to 24 hrs by CLSI-based broth microdilution assay; how it was run: as §2
[21] = tested on: Staphylococcus epidermidis; experiment: Bactericidal activity against methicillin-resistant Staphylococcus epidermidis NRS101 incubated for 18 to 20 hrs followed by replating on tryptic soy agar plate and further incubated for 18 to 24 hrs by CLSI-based broth microdilution assay
[22] = tested on: Listeria monocytogenes; experiment: Antibacterial activity against Listeria monocytogenes ATCC 19111 after 18 to 20 hrs by CLSI-based broth microdilution assay
[23] = tested on: Enterococcus faecium; experiment: Antibacterial activity against vancomycin-resistant Enterococcus faecium ATCC 700221 after 18 to 20 hrs by CLSI-based broth microdilution assay; how it was run: as §1
[24] = tested on: Staphylococcus epidermidis; experiment: Antibacterial activity against methicillin-resistant Staphylococcus epidermidis NRS101 after 18 to 20 hrs by CLSI-based broth microdilution assay; how it was run: as §1
[25] = tested on: Staphylococcus aureus; experiment: Bactericidal activity against vancomycin-resistant Staphylococcus aureus 12 incubated for 18 to 20 hrs followed by replating on tryptic soy agar plate and further incubated for 18 to 24 hrs by CLSI-based broth microdilution assay; how it was run: as §2
[26] = tested on: Staphylococcus aureus; experiment: Bactericidal activity against vancomycin-resistant Staphylococcus aureus 10 incubated for 18 to 20 hrs followed by replating on tryptic soy agar plate and further incubated for 18 to 24 hrs by CLSI-based broth microdilution assay; how it was run: as §2
[27] = tested on: Staphylococcus aureus; experiment: Bactericidal activity against methicilline-resistant Staphylococcus aureus NRS386 USA700 incubated for 18 to 20 hrs followed by replating on tryptic soy agar plate and further incubated for 18 to 24 hrs by CLSI-based broth microdilution assay; how it was run: as §2
[28] = tested on: Staphylococcus aureus; experiment: Bactericidal activity against methicilline-resistant Staphylococcus aureus NRS385 USA500 incubated for 18 to 20 hrs followed by replating on tryptic soy agar plate and further incubated for 18 to 24 hrs by CLSI-based broth microdilution assay; how it was run: as §2
[29] = tested on: Staphylococcus aureus; experiment: Bactericidal activity against methicilline-resistant Staphylococcus aureus NRS384 USA300 incubated for 18 to 20 hrs followed by replating on tryptic soy agar plate and further incubated for 18 to 24 hrs by CLSI-based broth microdilution assay; how it was run: as §2
[30] = tested on: Staphylococcus aureus; experiment: Bactericidal activity against methicilline-resistant Staphylococcus aureus NRS123 USA400 incubated for 18 to 20 hrs followed by replating on tryptic soy agar plate and further incubated for 18 to 24 hrs by CLSI-based broth microdilution assay; how it was run: as §2
[31] = tested on: Staphylococcus aureus; experiment: Bactericidal activity against methicilline-resistant Staphylococcus aureus NRS-119 incubated for 18 to 20 hrs followed by replating on tryptic soy agar plate and further incubated for 18 to 24 hrs by CLSI-based broth microdilution assay; how it was run: as §2
[32] = tested on: Staphylococcus aureus; experiment: Bactericidal activity against methicilline-sensitive Staphylococcus aureus NRS-107 incubated for 18 to 20 hrs followed by replating on tryptic soy agar plate and further incubated for 18 to 24 hrs by CLSI-based broth microdilution assay; how it was run: as §2
[33] = tested on: Staphylococcus aureus; experiment: Bactericidal activity against methicilline-sensitive Staphylococcus aureus ATCC 6538 incubated for 18 to 20 hrs followed by replating on tryptic soy agar plate and further incubated for 18 to 24 hrs by CLSI-based broth microdilution assay; how it was run: as §2
[34] = tested on: Staphylococcus aureus; experiment: Bactericidal activity against Staphylococcus aureus ATCC BAA42 incubated for 18 to 20 hrs followed by replating on tryptic soy agar plate and further incubated for 18 to 24 hrs by CLSI-based broth microdilution assay; how it was run: as §2
[35] = tested on: Staphylococcus aureus; experiment: Antibacterial activity against vancomycin-resistant Staphylococcus aureus 12 after 18 to 20 hrs by CLSI-based broth microdilution assay; how it was run: as §1
[36] = tested on: Staphylococcus aureus; experiment: Antibacterial activity against vancomycin-resistant Staphylococcus aureus 10 after 18 to 20 hrs by CLSI-based broth microdilution assay; how it was run: as §1
[37] = tested on: Staphylococcus aureus; experiment: Antibacterial activity against methicilline-resistant Staphylococcus aureus NRS385 USA500 after 18 to 20 hrs by CLSI-based broth microdilution assay; how it was run: as §1
[38] = tested on: Staphylococcus aureus; experiment: Antibacterial activity against methicilline-resistant Staphylococcus aureus NRS386 USA700 after 18 to 20 hrs by CLSI-based broth microdilution assay; how it was run: as §1
[39] = tested on: Staphylococcus aureus; experiment: Antibacterial activity against methicilline-resistant Staphylococcus aureus NRS384 USA300 after 18 to 20 hrs by CLSI-based broth microdilution assay; how it was run: as §1
[40] = tested on: Staphylococcus aureus; experiment: Antibacterial activity against methicilline-resistant Staphylococcus aureus NRS123 USA400 after 18 to 20 hrs by CLSI-based broth microdilution assay; how it was run: as §1
[41] = tested on: Staphylococcus aureus; experiment: Antibacterial activity against methicilline-resistant Staphylococcus aureus NRS-119 after 18 to 20 hrs by CLSI-based broth microdilution assay; how it was run: as §1
[42] = tested on: Staphylococcus aureus; experiment: Antibacterial activity against methicilline-sensitive Staphylococcus aureus ATCC 6538 after 18 to 20 hrs by CLSI-based broth microdilution assay; how it was run: as §1
[43] = tested on: Staphylococcus aureus; experiment: Antibacterial activity against methicilline-sensitive Staphylococcus aureus NRS-107 after 18 to 20 hrs by CLSI-based broth microdilution assay; how it was run: as §1
[44] = tested on: Staphylococcus aureus; experiment: Antibacterial activity against Staphylococcus aureus ATCC BAA42 after 18 to 20 hrs by CLSI-based broth microdilution assay; how it was run: as §1

Compound: C/C(=N\NC(=N)N)c1sc(-c2ccc(N3CCC(Br)CC3)cc2)nc1C
- MIC [1]: 8 µg/mL (≈ 18.4 µM)

Compound: C/C(=N\NC(=N)N)c1sc(-c2ccc(N3CCC4CCCCC4C3)cc2)nc1C (stereo unspecified)
- MIC [1]: > 128 µg/mL

Compound: C/C(=N\NC(=N)N)c1sc(-c2ccc(N3CCSCC3)cc2)nc1C
- MIC [1]: 32 µg/mL (≈ 85.4 µM)

Compound: C/C(=N\NC(=N)N)c1sc(-c2ccc(N3CCCCC3C)cc2)nc1C (stereo unspecified)
- MIC [1]: 8 µg/mL (≈ 21.6 µM)

Compound: GENTAMICIN
- MIC [2]: 32 µg/mL
- MIC [3]: < 0.5 µg/mL
- MIC [4]: < 0.5 µg/mL
- MIC [5]: 1 µg/mL
- MIC [6]: 4 µg/mL
- MIC [7]: 2 µg/mL
- MIC [8]: 2 µg/mL
- MBC [9]: 32 µg/mL
- MBC [10]: < 0.5 µg/mL
- MBC [11]: < 0.5 µg/mL
- MBC [12]: 1 µg/mL
- MBC [13]: 4 µg/mL
- MBC [14]: 4 µg/mL
- MBC [15]: 2 µg/mL

Compound: CC(=O)NC[C@H]1CN(c2ccc(N3CCOCC3)c(F)c2)C(=O)O1 [LINEZOLID]
- MBC [16]: 16 µg/mL (≈ 47.4 µM)
- MBC [17]: 32 µg/mL (≈ 94.9 µM)
- MBC [18]: 32 µg/mL (≈ 94.9 µM)
- MBC [19]: 16 µg/mL (≈ 47.4 µM)
- MBC [20]: 16 µg/mL (≈ 47.4 µM)
- MBC [21]: 8 µg/mL (≈ 23.7 µM)
- MIC [22]: ≤ 0.5 µg/mL
- MIC [23]: 1 µg/mL (≈ 2.96 µM)
- MIC [24]: 0.5 µg/mL (≈ 1.48 µM)
- MBC [25]: 64 µg/mL (≈ 190 µM)
- MBC [26]: > 64 µg/mL
- MBC [27]: 16 µg/mL (≈ 47.4 µM)
- MBC [28]: 32 µg/mL (≈ 94.9 µM)
- MBC [29]: 32 µg/mL (≈ 94.9 µM)
- MBC [30]: 64 µg/mL (≈ 190 µM)
- MBC [31]: > 64 µg/mL
- MBC [32]: 64 µg/mL (≈ 190 µM)
- MBC [33]: 16 µg/mL (≈ 47.4 µM)
- MBC [34]: 16 µg/mL (≈ 47.4 µM)
- MIC [35]: 1 µg/mL (≈ 2.96 µM)
- MIC [36]: 1 µg/mL (≈ 2.96 µM)
- MIC [37]: 1 µg/mL (≈ 2.96 µM)
- MIC [38]: 1 µg/mL (≈ 2.96 µM)
- MIC [39]: 1 µg/mL (≈ 2.96 µM)
- MIC [40]: 1 µg/mL (≈ 2.96 µM)
- MIC [41]: 64 µg/mL (≈ 190 µM)
- MIC [42]: 1 µg/mL (≈ 2.96 µM)
- MIC [43]: 1 µg/mL (≈ 2.96 µM)
- MIC [44]: 1 µg/mL (≈ 2.96 µM)
- MIC [1]: 1 µg/mL (≈ 2.96 µM)

Compound: C/C(=N\NC(=N)N)c1sc(-c2ccc(-n3ccnc3)cc2)nc1C
- MIC [1]: 16 µg/mL (≈ 47.1 µM)

Compound: C/C(=N\NC(=N)N)c1sc(-c2ccc(N3CCOCC3)cc2)nc1C
- MIC [1]: > 128 µg/mL

Compound: C/C(=N\NC(=N)N)c1sc(-c2ccc(N3CCCCCC3)cc2)nc1C
- MIC [1]: > 128 µg/mL
